{
  "source": "ChEMBL document CHEMBL1154124",
  "about": "“Vascular effects of different lipophilic components of \"Danshen\", a traditional Chinese medicine, in the isolated porcine coronary artery” (2008)",
  "conditions_in_all_cases": "Sus scrofa",
  "key": {"[1]": {"tested_on": "Artery", "experiment": "Vasorelaxant activity in pig endothelium-intact coronary artery assessed as inhibition of U46619-induced contraction at 50 ug/ml", "format": "functional, tissue-based", "outline": "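Porcine coronary rings with endothelium in Krebs-Henseleit solution at 37 °C, gassed with 95% O2/5% CO2, held at 2 g resting tension and equilibrated 100 min. Each ring was contracted twice with KCl 30 mM and relaxed with bradykinin 1 µM. Test material as a PVP complex was given for 30 min, then cumulative U46619 0.1 nM–1 µM. Contraction was expressed as % of the mean KCl response, giving ED50 and Emax; n=8.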"}, "[2]": {"tested_on": "Artery", "experiment": "Vasorelaxant activity in pig endothelium-intact coronary artery assessed as inhibition of U46619-induced contraction", "format": "functional", "outline": "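Endothelium-intact porcine coronary rings at 2 g resting tension in Krebs-Henseleit, 37 °C, gassed with 95% O2/5% CO2. Rings were discarded if the mean KCl 30 mM contraction was under 4 g or bradykinin relaxation under 40%. PVP K30-complexed sample was given for 30 min. Cumulative U46619 was then added (0.1 nM to 1 µM). ED50 and Emax use % of the mean KCl 30 mM contraction; n = 8, separate hearts.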"}, "[3]": {"tested_on": "Artery", "experiment": "Vasorelaxant activity in pig endothelium-intact coronary artery assessed as reversible inhibition of U46619-induced contraction at 1 uM", "format": "functional, tissue-based"}, "[4]": {"tested_on": "Artery", "experiment": "Vasorelaxant activity in pig endothelium-denuded coronary artery assessed as inhibition of U46619-induced contraction at 15 ug/ml", "format": "functional, tissue-based", "outline": "(§1)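 Endothelium-removed porcine coronary rings at 2 g resting tension in Krebs-Henseleit, 37 °C, 95% O2/5% CO2. Each ring was primed twice with KCl 30 mM and relaxed with bradykinin 1 µM. Test material, as a PVP K30 complex, was given for 30 min. Stepwise contractions were then made with 5-HT (10 nM to 10 µM), U46619 (0.1 nM to 1 µM) or KCl (10-70 mM). Tension is % of the mean of the two KCl 30 mM contractions; n = 7-11.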"}, "[5]": {"tested_on": "Artery", "experiment": "Vasorelaxant activity in pig endothelium-denuded coronary artery assessed as inhibition of potassium chloride-induced contraction at 50 ug/ml", "format": "functional, tissue-based", "outline": "as §1"}, "[6]": {"tested_on": "Artery", "experiment": "Vasorelaxant activity in pig endothelium-denuded coronary artery assessed as inhibition of 5-hydroxytryptamine-induced contraction at 15 ug/ml", "format": "functional, tissue-based", "outline": "as §1"}},
  "note": "Active and inactive are the calls of the source. The rule behind the calls is not given here.",
  "data": [
    {"smiles": "Cc1coc2c1C(=O)C(=O)c1c-2ccc2c1CCCC2(C)C", "note": "[TANSHINONE IIA]", "values": [
      {"measurement": "Activity", "setting": "[1]", "value": "Active"},
      {"measurement": "Emax", "setting": "[2]", "value": 92.9, "unit": "%"}
    ]},
    {"smiles": "CC1(C)CCCc2c1ccc1c2C(=O)C(=O)c2c(CO)coc2-1", "note": "[PRZEWAQUINONE A]", "values": [
      {"measurement": "Activity", "setting": "[3]", "value": "Active"},
      {"measurement": "Activity", "setting": "[4]", "value": "Active"},
      {"measurement": "Activity", "setting": "[5]", "value": "Active"},
      {"measurement": "Emax", "setting": "[2]", "value": 29.2, "unit": "%"},
      {"measurement": "Activity", "setting": "[6]", "value": "Active"}
    ]},
    {"smiles": "C[C@H]1COC2=C1C(=O)C(=O)c1c2ccc2c1CCCC2(C)C", "note": "[CRYPTOTANSHINONE]", "values": [
      {"measurement": "Activity", "setting": "[1]", "value": "Active"},
      {"measurement": "Emax", "setting": "[2]", "value": 64.9, "unit": "%"}
    ]}
  ]
}
